Screening data as filed in PubChem BioAssay.
A selection: hits, their analogues and other compounds. The true share with any hit is near 0.17%.
Bim-Bcl-2 = human Bim-Bcl-2 interaction inhibition | P10415 | Bead-based flow cytometry, Bim peptide-Bcl-2 binding | inhibition, % at 10 µM | 0.06% of 190,000 active | AID 950; in the data active = inhibition above about 40%
Bim-Bfl-1 = inhibitors of Bim-Bfl-1 interaction, human; Bead-based flow cytometry, Bim-Bfl-1 binding inhibition; inhibition, % at 10 µM; Q16548; 0.12% of 190,000 active
Bcl-B Bim block = human Bim-Bcl-B interaction inhibition; Q9HD36; bead-based flow cytometry, Bim peptide-Bcl-B binding; inhibition, % at 10 µM; 0.073% of 190,000 active
Target sequence (Q9HD36 whole entry, looked up): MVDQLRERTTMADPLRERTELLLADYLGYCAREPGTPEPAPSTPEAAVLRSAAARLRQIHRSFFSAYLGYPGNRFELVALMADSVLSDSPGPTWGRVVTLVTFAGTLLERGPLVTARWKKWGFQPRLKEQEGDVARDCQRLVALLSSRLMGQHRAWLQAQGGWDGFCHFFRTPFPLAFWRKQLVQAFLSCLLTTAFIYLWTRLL
Biofilm kill mix = mixtures killing C. albicans biofilm. C. albicans biofilm persisters + clotrimazole, fluorescence viability; primary screen in compound mixtures of four per well. inhibition, % at 7.6 µM. 0.02% of 120,000 active;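 active = inhibition above 30.3% in the primary screen of four-compound pools, then above 30% when the compound was retested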;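 note: compounds exposed to preformed 24 h biofilms for 48 h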
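Test system: C. albicans biofilms. Buffer or medium: RPMI/MOPS medium, pH 7.0. Timing: 48 h compound exposure at 37 °C. Technique: Alamar Blue fluorescence. Evaluation: percent inhibition of biofilm viability.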
Bim-Bcl-W = inhibitors of Bim-Bcl-W interaction, human | Q92843 | bead-based flow cytometry, Bim peptide-Bcl-W binding | inhibition, % at 10 µM | 0.02% of 190,000 active | AID 952;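 note: higher means less fluorescent Bim peptide bound to Bcl-W beads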
Target sequence (Q92843 whole entry, looked up): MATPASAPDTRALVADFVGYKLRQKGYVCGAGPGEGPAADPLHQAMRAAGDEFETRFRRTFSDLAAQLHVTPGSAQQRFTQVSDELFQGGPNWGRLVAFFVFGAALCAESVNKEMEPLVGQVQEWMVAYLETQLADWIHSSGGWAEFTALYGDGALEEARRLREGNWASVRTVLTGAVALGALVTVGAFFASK
Bcl-XL Bim block = inhibitors of Bim-Bcl-XL interaction, human | Q07817 | Bim peptide-Bcl-XL binding, bead flow cytometry, fluorescence | inhibition, % at 10 µM | 0.04% of 190,000 active | AID 1007
Large screens that a line does not name were inactive. Cut-off read from the data, not from the text of the source, unless noted: active = inhibition above about 40%.

COc1cc(CNc2ccc(N3CCCC3)cc2)ccc1OCc1ccccc1F	none
COc1ccc2c3c(cccc13)N(C)N=C2C	Bim-Bcl-2 40, Bim-Bfl-1 73, Bim-Bcl-W 70 (no result: Biofilm kill mix)
CCn1c(SCC(=O)NCCc2ccccc2)nc2c(c1=O)SC(C)C2 (centres undefined)	none (no result: Biofilm kill mix)
CCC(=O)N(CC)C1=C(O)c2ccccc2C(=O)C1=O	Bim-Bfl-1 52 (no result: Biofilm kill mix)
CN(C)CCCN(C(=O)c1ccco1)c1nc2ccc(Cl)cc2s1	none
CN(Cc1ccccc1Cl)C(=O)c1cnccc1C(F)(F)F	none (no result: Bim-Bcl-2, Bim-Bfl-1, Bcl-B Bim block, Bim-Bcl-W, Bcl-XL Bim block)
Cc1sc(NC(=O)Cn2cnnn2)nc1-c1ccc(Cl)cc1	Bim-Bcl-2 84, Bim-Bfl-1 53, Bcl-B Bim block 67
O=[N+]([O-])c1ccc(-c2cnc(SCc3ccccc3Cl)[nH]2)cc1	Bim-Bcl-2 80, Bim-Bfl-1 59, Bcl-B Bim block 81 (no result: Biofilm kill mix)
Cc1nnc(Sc2cc(NCCCO)c([N+](=O)[O-])c3nonc23)s1	none
CC(=O)c1ccc(NC(=O)c2ccc3nc(-c4ccco4)c(-c4ccco4)nc3c2)cc1	Bim-Bfl-1 51.0 (no result: Biofilm kill mix)
CC(C)c1noc2ncc(C(=O)c3cc(Cl)cc(Cl)c3O)cc12	none (no result: Biofilm kill mix)
Nc1cnc(-c2ccccc2)nc1Cl	none
CCOc1ccc(/C=C/C(=O)c2cc(Br)ccc(=O)c2O)cc1	Bim-Bfl-1 42
Cc1ccc(-n2ccc(=O)c(-c3ccnc(SCc4cccc(Cl)c4)n3)n2)cc1	Bim-Bcl-2 79, Bim-Bfl-1 56, Bcl-B Bim block 74 (no result: Biofilm kill mix)
CCOC(=O)CSC1=NC(=O)/C(=C/c2ccc(Br)cc2)S1	none
COc1cc(CN(CCc2c(C)[nH]c3ccc(C)cc23)C(=S)NC(C)(C)C)cc(OC)c1OC	none
Clc1ccc2c(N/N=C/c3cccc(Br)c3)ccnc2c1	none
COc1cc(NCCCCCCCN)c2ncccc2c1	Bim-Bcl-2 51, Bcl-B Bim block 71, Bim-Bcl-W 48, Bcl-XL Bim block 49
Cc1ccc(OCCCC(=O)Nc2ccc3c(c2)OCO3)cc1	none (no result: Biofilm kill mix)
CN(CCCOc1ccccc1Br)Cc1ccccc1	Bim-Bcl-2 91.0, Bim-Bfl-1 99.0, Bcl-B Bim block 108.0, Bim-Bcl-W 98.0, Bcl-XL Bim block 102.0
CC(C)CN1C(=O)/C(=C/c2ccco2)NC1=S	Bim-Bfl-1 47.0
O=C(O)CCN1C(=O)c2ccc(NC(=O)CSc3ccccc3)cc2C1=O	none
CCC(=O)OCCNc1cc(Sc2nc3ccccc3[nH]2)c2nonc2c1[N+](=O)[O-]	none
COc1ccccc1OCc1ccc(C(=O)Nc2ccccc2F)cc1	Bim-Bcl-2 47, Bcl-B Bim block 63
COc1ccc(NC(=O)/C(C#N)=C/c2c(C)nn(-c3ccc(F)cc3)c2Cl)cc1OC	none
COc1cc(C=Nc2cccc(C)c2)c(O)c([N+](=O)[O-])c1	Bim-Bcl-2 44, Bim-Bfl-1 42, Bcl-B Bim block 58
CCOc1cc(NC(=S)NC)c(OCC)cc1NC(=O)c1ccc(OC)cc1	Bim-Bcl-2 53.0, Bim-Bfl-1 45.0, Bcl-B Bim block 41.0, Bim-Bcl-W 49.0
CCN(CC)c1ccc(Nc2nc(N3CCOCC3)c3ccccc3n2)cc1	Bim-Bfl-1 54.0 (no result: Biofilm kill mix)
CCCCc1ccc(NC(=S)NCc2ccc(OC)cc2)cc1	Bim-Bcl-2 44, Bcl-B Bim block 51
Cc1ccc(C)n1-c1ccc(N2CCOCC2)cc1	Bcl-B Bim block 40 (no result: Biofilm kill mix)
O=C(NCCO)Nc1ccc2nc(-c3ccco3)c(-c3ccco3)nc2c1	Bim-Bfl-1 43.0
COc1ccccc1OC(=O)c1ccc(S(=O)(=O)N(C)C)cc1	none (no result: Biofilm kill mix)
O=[N+]([O-])c1cc(Cl)ccc1N1CCCC1	none
CCC(C)NC(=O)c1ccc(CS(=O)(=O)c2ccc(OC)cc2)o1 (centres undefined)	none (no result: Biofilm kill mix)
Cc1cccc(N=Cc2cc3c(cc2[N+](=O)[O-])OCO3)c1	none (no result: Biofilm kill mix)
COC(=O)Cc1cc(=O)[nH]c(Nc2nc3ccccc3o2)n1	Bim-Bfl-1 64.0 (no result: Biofilm kill mix)
CCOC(=O)Cc1cc(=O)[nH]c(Nc2nc3ccccc3o2)n1	none (no result: Biofilm kill mix)
CCCCNC(=O)c1ccc2nc(-c3ccco3)c(-c3ccco3)nc2c1	none (no result: Biofilm kill mix)
O=[N+]([O-])c1ccc(-c2cnc(SC(c3ccccc3)c3ccccc3)[nH]2)cc1	none
COC(=O)C1C(=O)C=C(N2CCOCC2)CC1(C)C (centres undefined)	none (no result: Biofilm kill mix)
COc1ccc(NC(=O)/C(C#N)=C/c2c(C)nn(-c3ccc(F)cc3)c2Cl)cc1Cl	Bim-Bfl-1 42
